Results from different studies.
Each line is one published result; the experiments were not run side by side.

SMILES	test	test system	conditions	measurement	value
Cc1ccc(C(=O)N(CCCN)[C@@H](c2oc3cc(Cl)ccc3c(=O)c2Cc2ccccc2)C(C)C)cc1		human, plasma	intravenous, 5 mg/m², single dose, patients, infusion	clearance	20.5 mL/min
Fc1cccc(Nc2nc(-c3ccccn3)nc3ccccc23)c1	metabolic stability	human, liver microsomes		microsomal CLint	81 µL/min/mg
Cn1cnc(-c2nc3ccccn3c2Nc2ccc(F)cc2)c1	metabolic stability	rat, hepatocytes		hepatocyte CLint	14 µL/min/10⁶ cells
c1ccc(-c2nc(N3CCN(c4ccccn4)CC3)c3ccccc3n2)nc1	metabolic stability	human, liver microsomes		microsomal CLint	79 µL/min/mg
C[C@@H](C(=O)NC1Cc2ccccc2C1)c1ccccc1	metabolic stability	rat, liver microsomes	1 µM	microsomal CLint	> 200 µL/min/mg
CN(C)C(=O)c1ccc(-c2c(-c3ccccn3)nc3n2CCC3)cc1	metabolic stability	rat, hepatocytes		hepatocyte CLint	< 1 µL/min/10⁶ cells
C[C@@H](C(=O)N1Cc2c(-c3ccc(C(=O)N4CCCc5ccccc54)cc3)cnn2C[C@@H]1C)c1ccccc1	HPLC		pH 7.4	chromatographic logD	4.8
NC(=O)C1CCN(c2nc(-c3ccccn3)nc3ccccc23)C1 (stereo not shown)	metabolic stability	human, liver microsomes		microsomal CLint	37 µL/min/mg
CS(=O)(=O)CCC#N		human, plasma	oral, 100 mg, single dose, fasted	CL/F	0.3 mL/min/kg
CC(C)CN(C[C@@H](O)[C@H](Cc1ccccc1)NC(=O)O[C@H]1CO[C@H]2OCC[C@H]21)S(=O)(=O)c1ccc(N)cc1	shake flask	PBS	pH 3	logD	2.98
Cn1nccc1-c1nc(N2CCC(c3ccccn3)C2)c2ccccc2n1 (stereo not shown)	metabolic stability	human, liver microsomes		microsomal CLint	59 µL/min/mg
COc1cccc(-c2nc3ccccn3c2Nc2ccc(F)cc2)n1	metabolic stability	rat, hepatocytes		hepatocyte CLint	> 300 µL/min/10⁶ cells
CCOC(=O)C1=C(C)N/C(=C/c2ccn(-c3ccc(C(F)(F)F)cc3)c2)C1=O	HPLC		pH 7.4	chromatographic logD	3.4
COc1cc(C(=O)NC2CCN(C)CC2)c(F)cc1Nc1ncc(C(F)(F)F)c(Oc2cccc3c2C(=O)N(C)C3)n1		human, plasma	oral, 10 mg, multiple doses, once daily, patients	CL/F	347 mL/min
COc1ccc2nc(-c3cc(N(C)C)ccn3)c(N(C)c3ccc(F)cc3)n2c1	metabolic stability	rat, hepatocytes		hepatocyte CLint	> 300 µL/min/10⁶ cells
c1cnc2ccc(Nc3nc(NC4CC4)c4nc[nH]c4n3)cc2c1		human, plasma	oral, 400 mg/m², patients	CL/F	1910 mL/min
Cc1cccc(N2CCN(c3nc(-c4ccccn4)nc4ccccc34)CC2)n1	metabolic stability	human, liver microsomes		microsomal CLint	165 µL/min/mg
CN(c1ccc(F)cc1)c1c(-c2ccc(F)cn2)nc2ccccn12	metabolic stability	rat, hepatocytes		hepatocyte CLint	> 300 µL/min/10⁶ cells
OC[C@H]1O[C@@H](c2ccc(Cl)c(Cc3ccc(O[C@H]4CCOC4)cc3)c2)[C@H](O)[C@@H](O)[C@@H]1O		human, urine	oral, 2.5 mg, single dose	renal clearance	29.1 mL/min
c1ccc(-c2nc(N3CCCC3c3ccccn3)c3ccccc3n2)nc1 (stereo not shown)	metabolic stability	human, liver microsomes		microsomal CLint	62 µL/min/mg
CCCN(c1ccc(F)cc1)c1c(-c2ccccn2)nc2ccccn12	metabolic stability	rat, hepatocytes		hepatocyte CLint	110 µL/min/10⁶ cells
CC1=C(C(=O)OCc2ccccc2)C(=O)/C(=C\c2cc(C)n(-c3ccccc3C(F)(F)F)c2C)N1	HPLC		pH 7.4	chromatographic logD	4
COc1ccc(Nc2nc(-c3ccccn3)nc3ccccc23)cc1	metabolic stability	human, liver microsomes		microsomal CLint	73 µL/min/mg
Clc1cccc(-c2c(-c3ccccn3)nc3n2CCC3)c1	metabolic stability	rat, hepatocytes		hepatocyte CLint	51 µL/min/10⁶ cells
CCNCCCNC/C=C\CNCCCNCC		human, plasma	intravenous, 50 mg, patients, infusion	clearance	10500 mL/min
c1ccc(-c2nc(N3CCC(c4ccccn4)C3)c3ccccc3n2)cc1 (stereo not shown)	metabolic stability	human, liver microsomes		microsomal CLint	182 µL/min/mg
COc1ccn2c(Nc3ccccc3F)c(-c3ccncn3)nc2c1	metabolic stability	rat, hepatocytes		hepatocyte CLint	170 µL/min/10⁶ cells
Cc1c(C(=O)NN2CCCCC2)nc(-c2ccc(Cl)cc2Cl)n1-c1ccc(OCc2ccccc2)cc1	shake flask	aqueous buffer	pH 7.4	logD	> 5.3
